We go through 17 compounds from ChEMBL document CHEMBL4041475, “Novel 2-arylazoimidazole derivatives as inhibitors of Trypanosoma cruzi proliferation: Synthesis and evaluation of their biological activity” (Eur J Med Chem, 2017).

SMILES strings stand for the structures. The source made the active and inactive calls. The calls are words filed in the database; no cut-off is given here.

Series [1] concerns Trypanosoma cruzi. Description: Trypanocidal activity against Trypanosoma cruzi TCC epimastigotes at 1 to 15 uM supplemented with fresh medium containing compound every 9 to 10 days by haemocytometric method. The class given is functional. The method in brief: (§1)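 TCC strain epimastigotes grown at 28 °C in Diamond medium with haemin and 10% FBS. Seeded at 10×10⁶/mL in duplicate with 1, 5, 10 or 15 μM compound, alongside untreated cultures. Counted daily in a haemocytometer. Every ~9–10 days, re-diluted to 5×10⁶/mL in fresh compound-containing medium to start a new round.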

The test system of series [2] is Trypanosoma cruzi. The experiment in a line: Trypanocidal activity against Trypanosoma cruzi TCC epimastigotes assessed as maximal parasite density at 1 to 15 uM supplemented with fresh medium containing compound every 9 to 10 days measured on third week by haemocytometric method. The class given is functional. The method in brief:
as §1

The test system of series [3] is Trypanosoma cruzi. The experiment in a line: Trypanocidal activity against Trypanosoma cruzi RA tripamastigote bloodstream forms infected in Balb/c mouse assessed as reduction in parasitaemia at 100 mg/kg, po administered on day 9 post infection for 5 consecutive days measured on day 35 post infection relative to control. The class given is functional. Further details: scale not given: the % may be the effect or the level left. Summed up:
(§2)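 Balb/c males, 6–8 weeks, groups of six, infected i.p. with 100 RA strain bloodstream trypomastigotes. Oral dosing for 5 consecutive days once parasites were circulating, in 0.1 M PBS pH 7.2, with vehicle as negative control. Tail-vein blood (5 μl) diluted 1:10 in NH₄Cl/Tris lysis buffer and counted in a haemocytometer every other day.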

Series [4] can be described thus: Cytotoxicity against mouse RAW cells assessed as reduction in cell viability after 24 hrs by MTT assay. The class given is cell-based. Summed up: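 RAW cells, 1x10⁵ per well, exposed to 125–1000 μM compound for 24 h at 37 °C, 5% CO₂; MTT added at 1.5 mg/mL final for 4 h, formazan dissolved in 1% SDS/0.01 M HCl, absorbance at 540 nm. CC50 obtained by linear regression of log OD against log concentration. Run in duplicate.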
Background: Tetrazolium assays rely on reduction of a dye to a coloured formazan, in cell work by metabolically active cells.

In series [5] the test system is Trypanosoma cruzi. The experiment in a line: Trypanocidal activity against Trypanosoma cruzi TCC epimastigotes assessed as parasite duplication time at 1 to 15 uM supplemented with fresh medium containing compound every 9 to 10 days measured on third week. The class given is functional. Summed up: as §1
The test system of series [6] is Trypanosoma cruzi. Description: Trypanocidal activity against Trypanosoma cruzi TCC epimastigotes assessed as effect on parasite viability at 1 to 15 uM supplemented with fresh medium containing compound every 9 to 10 days measured on third week by maximal parasite density. It counts as functional. The method in brief:
as §1

For series [7], the system named is Trypanosoma cruzi. The experiment in a line: Trypanocidal activity against Trypanosoma cruzi RA tripamastigote bloodstream forms isolated from infected CF1 mouse blood after 24 hrs by haemocytometric method. The class given is functional. Summed up: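 RA strain bloodstream trypomastigotes taken from CF1 mouse blood at parasitaemia peak (day 5 p.i.) and diluted in medium to 1.5×10⁶/ml. Exposed in duplicate to 125–1000 μM compound at 4 °C for 24 h. Viable parasites counted in a haemocytometer; % lysis computed against untreated control. IC50 obtained from log %L against log concentration.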

The test system of series [8] is Trypanosoma cruzi. Description: Trypanocidal activity against Trypanosoma cruzi RA tripamastigote bloodstream forms infected in Balb/c mouse assessed as reduction in circulating parasite level in acute phase at 100 mg/kg, po administered on day 9 post infection for 5 consecutive days. The class given is functional, organism-based. The method in brief: as §2
Series [9] concerns Trypanosoma cruzi. The experiment in a line: Trypanocidal activity against Trypanosoma cruzi TCC epimastigotes assessed as effect on parasite motility at 1 to 15 uM supplemented with fresh medium containing compound every 9 to 10 days measured on third week. The class given is functional. The method in brief:
as §1

Series [10] deals with Trypanosoma cruzi. The experiment in a line: Trypanocidal activity against Trypanosoma cruzi RA tripamastigote bloodstream forms infected in Balb/c mouse assessed as mouse survival at 100 mg/kg, po administered on day 9 post infection for 5 consecutive days measured daily during compound dosing up to 45 days post infection. It counts as functional. The method in brief: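 Male Balb/c mice (6–8 weeks, groups of six) were infected intraperitoneally with 100 bloodstream trypomastigotes harvested from CF1 mice. Oral dosing at 100 mg/kg/day for five consecutive days began once circulating parasites were confirmed microscopically, on day 9 p.i. Drugs were suspended in 0.1 M PBS (pH 7.2), prepared fresh daily; vehicle served as negative control. Mortality was recorded daily to 45 days p.i.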

The test system of series [11] is Trypanosoma cruzi. Description: Trypanocidal activity against Trypanosoma cruzi TCC epimastigotes assessed as maximal parasite density at 15 uM measured after 9 to 10 days by haemocytometric method (reference value: 45 10^6/ml). The class given is functional. Summed up:
as §1

The subject of series [12] is Trypanosoma cruzi. Description: Trypanocidal activity against Trypanosoma cruzi TCC epimastigotes assessed as parasite duplication time at 15 uM measured after 9 to 10 days (reference value: 2 day). It counts as functional. Summed up: as §1
Setting [13] is: in the assay text read “day 18 post infection relative” for “day 35 post infection relative”.

For `COc1ccc(/N=N/c2nccn2CC(=O)NC2CCCCC2)c([N+](=O)[O-])c1`, in the series with Trypanosoma cruzi [1], the outcome was inactive.

Take `NC(CCCCNC(=O)Cn1ccnc1/N=N/c1ccc([N+](=O)[O-])cc1)C(=O)O` (configuration not stated): in the series on Trypanosoma cruzi [1], the outcome was inactive.

For the compound `COc1ccc(/N=N/c2nccn2CC(=O)N2CCOCC2)c([N+](=O)[O-])c1`, the result with Trypanosoma cruzi [1] was inactive.

In general, CC50 refers to the concentration giving 50% cytotoxicity. For orientation: IC50 means the midpoint of a concentration-inhibition curve. For the compound `O=C(Cn1ccnc1/N=N/c1ccc(C(F)(F)F)cc1)N1CCCCC1`, the Activity is reported as 5 - 6 ×10⁶ /ml with Trypanosoma cruzi [2] and 60% with Trypanosoma cruzi [3] (setting [13]). In addition, the 50% cytotoxic concentration (CC50) at 24 h in [4] amounted to 415 µM. Also, the Time in the series on Trypanosoma cruzi [5] was 9 to 12 days. In addition, the result with Trypanosoma cruzi [6], with Trypanosoma cruzi [8] and in the series on Trypanosoma cruzi [9] was Active. Besides, inhibition in the series on Trypanosoma cruzi [7] was half-maximal at 1080 µM (IC50). Further, the survival at 100 mg/kg in the series with Trypanosoma cruzi [10] was 67%.

As for `COc1ccc(/N=N/c2nccn2CC(=O)N2CCCCC2)c([N+](=O)[O-])c1`, in the series on Trypanosoma cruzi [1], the result was inactive.

Regarding `O=C(Cn1ccnc1/N=N/c1ccc([N+](=O)[O-])cc1)N1CCCC1`, the result in the series on Trypanosoma cruzi [1] was inactive.

On to `O=C(Cn1ccnc1/N=N/c1ccc(Cl)c(Cl)c1)N1CCCC1`, for which the result in the series with Trypanosoma cruzi [1] was inactive.

Regarding `O=C(Cn1ccnc1/N=N/c1ccc(C(F)(F)F)cc1)N1CCCC1`, in the series with Trypanosoma cruzi [1], the outcome was inactive.

In the case of `O=C(Cn1ccnc1/N=N/c1ccc(C(F)(F)F)cc1)N1CCOCC1`, the outcome with Trypanosoma cruzi [1] was inactive.

With `O=C(Cn1ccnc1/N=N/c1ccc([N+](=O)[O-])cc1)NC1CCCCC1`, the outcome in the series with Trypanosoma cruzi [1] was inactive.

`O=C(Cn1ccnc1/N=N/c1ccc(Cl)cc1)N1CCCC1`: in the series on Trypanosoma cruzi [1], the outcome was inactive.

As to `O=C(Cn1ccnc1/N=N/c1ccc(C(F)(F)F)cc1)NC1CCCCC1`, in the series on Trypanosoma cruzi [1], the outcome was inactive.

Consider `O=C(Cn1ccnc1[N+](=O)[O-])NCc1ccccc1` [BENZNIDAZOLE], for which the outcome in the series on Trypanosoma cruzi [2], in the series on Trypanosoma cruzi [3], in the series on Trypanosoma cruzi [5], with Trypanosoma cruzi [6] and with Trypanosoma cruzi [9] was Active. In addition, in the series with Trypanosoma cruzi [11], the Activity amounted to 25 ×10⁶ /ml. For the same compound, in the series with Trypanosoma cruzi [12], the Time was 3 days. Further, the survival at 100 mg/kg with Trypanosoma cruzi [10] was found to be 100%.

Take `O=C(Cn1ccnc1/N=N/c1ccc(Cl)cc1)N1CCCCC1`: the result in the series on Trypanosoma cruzi [1] was inactive.

Regarding `O=C(Cn1ccnc1/N=N/c1ccc([N+](=O)[O-])cc1)N1CCOCC1`, the outcome with Trypanosoma cruzi [1] was inactive.

The compound `CN(C)c1ccc(C(=C2C=CC(=[N+](C)C)C=C2)c2ccc(N(C)C)cc2)cc1` [GENTIAN VIOLET] displayed a 50% inhibitory concentration (IC50) in the series with Trypanosoma cruzi [7] of 2.8 µM.

`O=C(Cn1ccnc1/N=N/c1ccc([N+](=O)[O-])cc1)N1CCCCC1`: the Activity is 5 - 6 ×10⁶ /ml with Trypanosoma cruzi [2], 71% in the series on Trypanosoma cruzi [3] (setting [13]) and 20 ×10⁶ /ml in the series on Trypanosoma cruzi [11]. Moreover, the CC50 at 24 h in [4] amounted to 206 µM. In addition, the figures for the Time with Trypanosoma cruzi [5] and with Trypanosoma cruzi [12] were 9 to 12 days and 4 days, respectively. In addition, the outcome with Trypanosoma cruzi [6], in the series with Trypanosoma cruzi [8] and in the series with Trypanosoma cruzi [9] was Active. In the series on Trypanosoma cruzi [7], this compound gave an IC50 of 645 µM. Besides, the survival at 100 mg/kg with Trypanosoma cruzi [10] turned out to be 67%.
